Apaf1 activ: activators of human Apaf-1 apoptosome, primary screen, biochemical, DEVD-Rh110 fluorescence, uHTS; Apaf-1 apoptosome caspase-3 activation; active compounds read low; activity change, negative = activation, % at 20 µM; 330,000 compounds, 0.31% hits; AID 489031, 2010;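 active = activity change at or below -40% at 20 µM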
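Schedule: 30 min preincubation, 50 min reaction, room temperature / System: biochemical Apaf-1 apoptosome reconstitution / Medium: 20 mM HEPES pH 7.5 with CHAPS, BSA / Evaluation: Caspase-3 cleavage activity downstream of Apaf-1 activation / Detection: Caspase-3-released Rh110 fluorescence, 540 nm emission, 480 nm excitation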
Rh110 act interf: Rh110 fluorescence interference by putative Apaf-1 activators, confirmation, artefact control for Apaf-1 activator project, biochemical, 20 µM; shares compounds with Apaf1 activ; quenched caspase reaction, Ex480/Em540; fluorescence interference (activity change), % at 20 µM, hits read low; 980 tested, under 10 active; AID 504616, 2011;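 active = mean activity change at or below -40% when tested at 20 µM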
Apaf-1 act conf2: Apaf-1 activators, single-dose retest, confirmation, biochemical, fluorescence, DEVD-Rh110, 20 µM; shares compounds with Apaf1 activ; reconstituted apoptosome caspase-3 activity; active compounds read low; activity change, negative = activation, % at 20 µM; 980 compounds, 5% hits;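 active = mean activity change at or below -40%, meaning activation of 40% or more, at 20 µM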
An asterisk follows results filed as active. Not all results are given here.

SMILES	Apaf1 activ	others
c1ccc(CCCN2CCN(CCOC(c3ccccc3)c3ccccc3)CC2)cc1	51
O=C(c1ccc2c(c1)ncn2-c1ccc(F)cc1F)N1CCC2(CC1)OCCO2	-76*	Rh110 act interf=8;Apaf-1 act conf2=5
O=[N+]([O-])c1ccccc1-c1cc(-c2ccccc2)cc(-c2ccccc2)[n+]1Cc1ccccc1Cl	53
CCC(C)NC(=O)c1c(N)n(CCCOC)c2nc3ccccc3nc12 (stereo not drawn)	91
CN(C)[C@@H]1C(=O)C(C(N)=O)=C(O)[C@@]2(O)C(=O)C3=C(O)c4c(O)cccc4[C@@](C)(O)C3[C@H](O)C12 (stereo partly drawn)	-2
Cc1ccc(-c2ccc(=O)n(CCC(=O)N3CCC4(CC3)OCCO4)n2)cc1	-49*	Rh110 act interf=2;Apaf-1 act conf2=11
Nc1c(C(=O)NCc2ccco2)c2nc3ccccc3nc2n1Cc1ccc(F)cc1	89
COc1cc2c3c(c1OC)Oc1ccc(cc1)C[C@H]1c4c(cc(OC)c(OC)c4Oc4ccc(cc4)C[C@@H]3N(C)CC2)CCN1C	45
Cc1c2ccncc2c(C)c2c1[nH]c1ccccc12	67
CC(C)CCNC(=O)c1c(N)n(CC2CCCO2)c2nc3ccccc3nc12 (stereo not drawn)	91

Source: PubChem (Sanford-Burnham Center for Chemical Genomics)
